The values that follow come from ChEMBL document CHEMBL3244412, “Benzopyrones. 14. Synthesis and antiallergic properties of some N-tetrazolylcarboxamides and related compounds” (1978).

In general, inhibition refers to the relative decrease from the control value, in per cent. A word on the inhibition in vivo: it is the drop in the measured response relative to a control, in per cent. In general, ED50 refers to the dose that gives a 50% effect, or the effect in half of the subjects.

In brackets after ≈: the same amount, converted by molar mass. Some results are limits rather than exact numbers.

Test [1] is filed under the species Homo sapiens. As to the kind of experiment: Antianaphylactic activity in human lung fragments assessed as inhibition of sheep anti-human IgE-induced histamine release at 18 ug/ml treated 10 mins prior to sheep anti-human IgE-challenge measured after 15 mins by superfusion assay relative to control. The format is functional. In outline: (§1)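 Human lung fragments in Tyrode's solution were incubated with the compound for 10 min, then challenged with sheep anti-human IgE and centrifuged for 15 min after challenge. Free and residual histamine were measured by superfusion bioassay on atropine-treated guinea pig ileum. % release and % inhibition were calculated from net release. Values are means of three experiments, each in duplicate.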

For test [2], the species on record is Homo sapiens. The test is described as follows: Antianaphylactic activity in human lung fragments assessed as inhibition of sheep anti-human IgE-induced histamine release at 180 ug/ml treated 10 mins prior to sheep anti-human IgE-challenge measured after 15 mins by superfusion assay relative to control. The format is functional. Summed up: as §1
The species named for test [3] is Homo sapiens. As to the kind of experiment: Antianaphylactic activity in human lung fragments assessed as inhibition of sheep anti-human IgE-induced histamine release treated 10 mins prior to sheep anti-human IgE-challenge measured after 15 mins by superfusion assay. It is filed as functional. Summed up: as §1
A short description of test [4]: Antianaphylactic activity in rat mast cells assessed as inhibition of DNP-ovalbumin-induced histamine release after 15 mins by superfusion assay. The format is functional. The following applies: Mast cell, 0.25 h, read-out: ED50 (the source's name). Summed up: (§2)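 Peritoneal and pleural cells from male albino rats were washed, sensitized with 1:10 rat reaginic anti-DNP-ovalbumin serum for 2 h at 37 °C, and resuspended at 1.2-1.7 × 10⁵ mast cells/mL. Compound and DNP-ovalbumin were added together and incubated for 15 min at 37 °C. Supernatant (free) and lysed-cell (residual) histamine were assayed by guinea pig ileum superfusion bioassay. Inhibition of net histamine release was used to derive EC50 from dose ranging against the reference compound.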

Test [5] can be described thus: Antianaphylactic activity in rat mast cells assessed as inhibition of DNP-ovalbumin-induced histamine release after 15 mins by superfusion assay relative to 4-oxo-N-(5-tetrazolyl)-4H-l-benzopyran-2-carboxamide. It is filed as functional, Mast cell. Summed up:
as §2

In test [6] the test system is Rattus norvegicus. As to the kind of experiment: Antiallergic activity in rat assessed as inhibition of DNP-ovalbumin-induced passive cutaneous anaphylaxis at 1 mg/kg, iv after 30 mins relative to control. The following applies: Rattus norvegicus, iv, 0.5 h. It is filed as functional. In outline: (§3)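 Female albino rats (groups of four) were shaved and sensitized by dorsal intradermal injection of 0.1 mL diluted rat reaginic anti-DNP-ovalbumin serum, raised with Bordetella pertussis adjuvant. After 48 h they were challenged iv with 2 mg DNP-ovalbumin in 0.5 mL 1% Evans blue/saline, with the compound given iv in aqueous solution at the same time. After 30 min, skin weals were scored visually on a 5-point scale; % inhibition was taken versus vehicle controls.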

The subject of test [7] is Rattus norvegicus. As to the kind of experiment: Antiallergic activity in iv dosed rat assessed as inhibition of DNP-ovalbumin-induced passive cutaneous anaphylaxis after 30 mins. It is filed as functional. The following applies: 0.5 h. Summed up:
as §3

For test [8], the system named is Rattus norvegicus. As to the kind of experiment: Antiallergic activity in po dosed rat assessed as inhibition of DNP-ovalbumin-induced passive cutaneous anaphylaxis administered 10 mins prior to DNP-ovalbumin-challenge. It is filed as functional. In outline:
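This rat passive cutaneous anaphylaxis model used reaginic anti-DNP-ovalbumin serum given intradermally, iv DNP-ovalbumin with Evans blue 48 h later, and weal scoring. Rats were starved overnight and dosed orally with the compound in aqueous solution 10 min before iv antigen challenge. ED50 was calculated with 95% confidence limits, assuming a log-linear dose response.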

The species entered for test [9] is Homo sapiens. The test is described as follows: Antianaphylactic activity in human lung fragments assessed as inhibition of sheep anti-human IgE-induced histamine release at 0.18 ug/ml treated 10 mins prior to sheep anti-human IgE-challenge measured after 15 mins by superfusion assay relative to control. It is filed as functional. Summed up:
as §1

For test [10], the species on record is Homo sapiens. The test is described as follows: Antianaphylactic activity in human lung fragments assessed as inhibition of sheep anti-human IgE-induced histamine release at 1.8 ug/ml treated 10 mins prior to sheep anti-human IgE-challenge measured after 15 mins by superfusion assay relative to control. The format is functional. In outline:
as §1

Test [11] relates to Rattus norvegicus. As to the kind of experiment: Antiallergic activity in rat assessed as inhibition of DNP-ovalbumin-induced passive cutaneous anaphylaxis at 5 mg/kg, iv after 30 mins relative to control. The following applies: 0.5 h. The format is functional. In outline: as §3

As for `O=C(Nc1nnn[nH]1)c1cc(=O)c2ccccc2o1`, the inhibition in [1] was 43.3%; in [2], 61.6%; in test [3], “Dose-dependent effect”; in test [9] it was 5%; in test [10], 46.4%. Moreover, the EC50 in test [4] was found to be 0.08 µg/mL (≈ 0.311 µM). The “fold change (potency relative to reference compound)” value in [5] was found to be 1. In [6], the inhibition in vivo at 1 mg/kg was 100%. The 50% effective dose (ED50) in [7] stood at 0.037 mg/kg; in test [8], 21 mg/kg.

For `O=C(Cc1nnn[nH]1)Nc1coc2ccccc2c1=O`, the EC50 in test [4] was > 18 µg/mL. Further, the “fold change (potency relative to reference compound)” value in test [5] is on record as <0.005. For the same compound, the inhibition in vivo at 5 mg/kg in test [11] came out at 0%.

On to `O=c1c(-n2nn[nH]c2=O)coc2ccccc12`, for which, in [4], the EC50 worked out at 5 µg/mL (≈ 21.7 µM). In addition, in [5], the “fold change (potency relative to reference compound)” value was determined as 0.01. For the same compound, in [11], the inhibition in vivo at 5 mg/kg is 75%.

Consider `O=C(Nc1nnn[nH]1)c1cccc2c(=O)c3ccccc3[nH]c12`, for which the EC50 in [4] is 0.65 µg/mL (≈ 2.12 µM). For the same compound, the “fold change (potency relative to reference compound)” value in test [5] stood at 0.14. The inhibition in vivo at 1 mg/kg in test [6] was 90%.

For `O=C(Nc1nnn[nH]1)c1oc2ccccc2c(=O)c1Cl`, the EC50 in test [4] was 0.8 µg/mL (≈ 2.74 µM). In addition, the “fold change (potency relative to reference compound)” value in [5] amounted to 0.11. Besides, the inhibition in vivo at 1 mg/kg in test [6] came out at 75%.
